Results: PMC11068032 (Journal of medicinal chemistry, 2023)

What was measured:
[1] = system: AR protein level in T98G cells; experiment: AR downregulation in T98G cells by Western blotting; type: cell-based, human; details: for AR downregulation activity at 50 nM / AR downregulation activity at 100 nM: 12 h; for AR protein level: 25, 50, and 100 nM
Method in brief: (§1)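 Cells in 6-well plates treated with test compound or DMSO (T98G screens at 100 or 50 nM for 12 h). Lysed in RIPA with protease inhibitors (10 min on ice), spun at 10,000g for 10 min, protein by BCA. 50 µg resolved on 10% SDS-PAGE, transferred to PVDF, blocked 2 h in 5% milk/TBS-T. Anti-AR or anti-AR-V7 primary overnight at 4 °C, secondary 60 min at RT, chemiluminescence. Band gray values quantified.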

[2] = system: AR protein level in U87 cells; experiment: AR downregulation in U87 cells by Western blotting; type: cell-based, human; details: 25, 50, and 100 nM
Method in brief: as §1

AR-V7 in T98G cells = experiment: Mutated AR; type: cell-based, human; details: Western blotting
Method in brief: as §1

[3] = biological target: T1, α-crystallin (chaperone function domain of HSP27) (Bos taurus, UniProt P02470+P02510); experiment: HSP27 chaperone activity assay; type: biochemical; details: for inhibition of in vitro chaperone function of HSP27: 10 μM (Figure 3), α-crystallin present; for interference with DTT-induced insulin aggregation: without chaperone protein, 10 μM or below
T1 sequence (P02470 1-173): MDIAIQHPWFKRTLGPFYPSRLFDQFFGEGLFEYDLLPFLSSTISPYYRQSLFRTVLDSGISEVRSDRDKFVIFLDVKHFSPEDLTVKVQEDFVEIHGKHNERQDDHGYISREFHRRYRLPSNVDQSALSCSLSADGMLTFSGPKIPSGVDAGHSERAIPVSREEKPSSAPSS
T1 sequence (P02510 1-175): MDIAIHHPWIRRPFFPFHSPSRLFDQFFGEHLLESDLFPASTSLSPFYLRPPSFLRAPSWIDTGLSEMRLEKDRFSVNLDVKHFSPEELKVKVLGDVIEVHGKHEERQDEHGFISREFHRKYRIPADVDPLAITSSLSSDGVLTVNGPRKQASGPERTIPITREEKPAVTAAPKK
Method in brief: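 Chaperone assay: insulin (from 1 mg/mL stock) with α-crystallin, the HSP27 chaperone domain (from 5 mg/mL stock), and test compound in PBS. Preincubated 5 min at 37 °C, then aggregation started with DTT (from 1 M stock). A400 read every 3 min for up to 2 h. Controls were insulin with or without α-crystallin in 0.1% DMSO. Three independent experiments, each in triplicate; mean curves.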

AR in U87 cells = experiment: AR immunofluorescence assay in U87 cells; type: cell-based, human; details: 50 nM, 12 h, compared to the control
Method in brief: (§2)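 Cells were grown on coverslips for 24 h, then given test compound at 50 nM for 12 h. Fixed in 4% paraformaldehyde (10 min), permeabilized with 0.1% Triton X-100 (10 min) and blocked in 1% BSA (30 min). Anti-AR primary 1 h, fluorescent secondary 1 h, nuclei stained with DAPI 1 µg/mL for 10 min, then imaged by fluorescence microscopy.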

AR in T98G cells = experiment: AR immunofluorescence assay in T98G cells; type: cell-based, human; details: 50 nM, 12 h, compared to the control
Method in brief: as §2

U87 xenograft tumor = U87 xenograft tumor model in nude mice; type: in vivo; details: for nude mice body weight / tumor size / tumor weight: 20 mg/kg IP every other day; for nude mice body weight / tumor size: 2 weeks; for tumor size / tumor weight / AR protein level in tumors: vs control; for tumor weight: end of experiment; for AR protein level in tumors: 20 mg/kg IP, Western blotting of tumor lysates
Method in brief: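 Nude mice (5–6 weeks) received U87 cells (5 × 10^6 in PBS) subcutaneously into both flanks; n = 4/group, 8 tumors/group. At about 50 mm3, mice got vehicle (DMSO) or test compound 20 mg/kg in PBS IP three times weekly for 14 days. Calipers three times weekly, V = 2/3 d1 × d2², body weight recorded. At end: CO2 euthanasia, tumors weighed, two tumors per mouse pooled and homogenized in RIPA for AR blotting.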

Maximum-tolerated dose = type: in vivo; details: 100 mg/kg per day IP for 10 days; for body weight growth rate / hematology, profile of the blood / tissue staining (H&E) of kidney, spleen, lung, liver, and heart: vs control group
Method in brief: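 Twelve C57BL/6 mice randomised into three groups (vehicle DMSO, or test compound in PBS), dosed IP daily and euthanised after 10 days. Body weight recorded daily. Nonfasted cardiac blood drawn immediately after euthanasia for automated haematology analysis. Heart, liver, spleen, lung and kidney rinsed in PBS, formalin-fixed, ethanol-dehydrated, xylene-cleared, paraffin-embedded and H&E-stained.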

[4] = cited from earlier work
[5] = system: AR-overexpressed GBM cell lines U87 and T98G; type: cell-based, human; details: summary of Table 1
Method in brief: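 MTT assay in T98G and U87 cells kept in RPMI1640 or DMEM with 10% FBS and penicillin/streptomycin at 37 °C, 5% CO2. MTT 1 mg/mL for 2 h at 37 °C, formazan dissolved in DMSO, A570 read. Eight replicates; IC50 by nonlinear regression.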

SMILES | AR downregulation activity at 50 nM [1] | AR downregulation activity at 100 nM [1] | AR protein level [1] | AR protein level [2] | mutated AR (AR-V7) level (AR-V7 in T98G cells) | inhibition of in vitro chaperone function of HSP27 [3] | interference with DTT-induced insulin aggregation [3] | fluorescence intensities of AR (AR in U87 cells) | fluorescence intensities of AR (AR in T98G cells) | nude mice body weight (U87 xenograft tumor) | tumor size (U87 xenograft tumor) | tumor weight (U87 xenograft tumor) | AR protein level in tumors (U87 xenograft tumor) | condition observation (signs of toxicity such as dehydration, acute pain, or distress) (Maximum-tolerated dose) | body weight growth rate (Maximum-tolerated dose) | hematology, profile of the blood (Maximum-tolerated dose) | tissue staining (H&E) of kidney, spleen, lung, liver, and heart (Maximum-tolerated dose) | further results
COc1ccc(OC)c(COc2cc(NC(=O)c3ccc4ccccc4c3)ccc2NS(C)(=O)=O)c1 [Compound 26, N-(3-((2,5-Dimethoxybenzyl)oxy)-4-(methylsulfonamido)phenyl)-2-naphthamide] | potent AR downregulation activity | significant AR downregulation activity | significantly downregulate | significantly downregulate | downregulate | significantly inhibit | do not interfere | decreased | decreased | not affected | significantly decreased | significantly decrease | significantly decreased | do not show any sign of toxicity | no growth rate difference | no change | no substantial histological abnormalities | –
COc1ccc(OC)c(COc2cc(NC(=O)c3ccc4c(c3)OCO4)ccc2NS(C)(=O)=O)c1 [Compound 4, N-(3-((2,5-Dimethoxybenzyl)oxy)-4-(methylsulfonamido)phenyl)benzo[d][1,3]dioxole-5-carboxamide] | potent AR downregulation activity | significant AR downregulation activity | significantly downregulate | significantly downregulate | downregulate | significantly inhibit | do not interfere | decreased | decreased | not affected | significantly decreased | significantly decrease | significantly decreased | do not show any sign of toxicity | no growth rate difference | no change | no substantial histological abnormalities | inhibition at 10 µM ([3]; read-out: inhibition of the chaperone function): > 50%
COc1ccc(C(=O)Nc2ccc(NS(C)(=O)=O)c(OCc3cc(OC)ccc3OC)c2)cc1 [Compound I, N-(3-((2,5-dimethoxybenzyl)oxy)-4-(methylsulfonamido)phenyl)-4-methoxybenzamide] | – | – | – | – | – | – | – | – | – | – | – | – | – | – | – | – | – | AUC in brain tissue as share of the AUC in plasma [4]: about 2%; half-life [4]: about 1.5 h
COc1ccc(OC)c(COc2cc(NC(=O)c3ccno3)ccc2NS(C)(=O)=O)c1 [Compound 36, N-(3-((2,5-Dimethoxybenzyl)oxy)-4-(methylsulfonamido)phenyl)isoxazole-5-carboxamide] | – | significant AR downregulation activity | – | – | – | – | – | – | – | – | – | – | – | – | – | – | – | activity in GBM cell growth inhibition (SAR wording) [5]: lower activity
